The results in this text go back to ChEMBL document CHEMBL4020830, “Design, Synthesis, and Evaluation of a Novel Series of Indole Sulfonamide Peroxisome Proliferator Activated Receptor (PPAR) α/γ/δ Triple Activators: Discovery of Lanifibranor, a New Antifibrotic Clinical Candidate” (J Med Chem, 2018).

The target in data set [1] is T1, Peroxisome proliferator-activated receptor delta (Mus musculus) (UniProt P35396).
T1 sequence (whole entry): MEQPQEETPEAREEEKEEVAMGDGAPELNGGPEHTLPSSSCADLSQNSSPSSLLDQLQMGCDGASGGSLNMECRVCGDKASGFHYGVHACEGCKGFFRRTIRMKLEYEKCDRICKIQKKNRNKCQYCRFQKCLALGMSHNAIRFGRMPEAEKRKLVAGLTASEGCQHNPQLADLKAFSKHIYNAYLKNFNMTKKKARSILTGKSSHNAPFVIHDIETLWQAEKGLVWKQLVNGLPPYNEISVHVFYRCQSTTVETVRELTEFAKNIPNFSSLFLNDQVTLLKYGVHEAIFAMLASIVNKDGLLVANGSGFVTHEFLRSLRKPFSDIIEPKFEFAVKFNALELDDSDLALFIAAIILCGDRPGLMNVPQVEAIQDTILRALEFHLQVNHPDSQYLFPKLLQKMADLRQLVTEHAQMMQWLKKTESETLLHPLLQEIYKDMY
Kind of data set: Transactivation of PPARdelta in mouse C2C12 cells assessed increase in [14C]oleate beta-oxidation at 3 uM preincubated for 48 hrs followed by [14C]oleate addition during last 2 hrs of incubation period relative to control. The format is cell-based. The essentials: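 Fatty acid beta-oxidation was used as the functional read-out. PPARα activity was tested in human hepatoma HuH7 cells and PPARδ activity in mouse myoblast C2C12 cells, at 1, 3, 10 and 30 µM. Values are % beta-oxidation, mean of at least 2 independent experiments run in triplicate, with single-experiment values flagged.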

The subject of data set [2] is Rattus norvegicus. Description: Toxicity in Sprague-Dawley rat assessed as effect on plasma volume at 100 to 1000 mg/kg for 4 weeks by evans blue dye based assay. It is filed as organism-based. Particulars: in vivo, 672 h. The essentials:
(§1)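 Sprague-Dawley rats were treated at 100 and 1000 mg/kg. Hematocrit and plasma volume were measured after 4 weeks and heart weight after 6 weeks. Analysis was one-way ANOVA with Dunnett's test versus control.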

Data set [3] has as its system Rattus norvegicus. Description: Toxicity in Sprague-Dawley rat assessed as effect on heart weight at 100 to 1000 mg/kg for 6 weeks. It is filed as organism-based. Particulars: in vivo, 1008 h. The essentials:
as §1

Data set [4] concerns the target T2, Peroxisome proliferator-activated receptor gamma (Homo sapiens, UniProt P37231).
T2 sequence (P37231 whole entry): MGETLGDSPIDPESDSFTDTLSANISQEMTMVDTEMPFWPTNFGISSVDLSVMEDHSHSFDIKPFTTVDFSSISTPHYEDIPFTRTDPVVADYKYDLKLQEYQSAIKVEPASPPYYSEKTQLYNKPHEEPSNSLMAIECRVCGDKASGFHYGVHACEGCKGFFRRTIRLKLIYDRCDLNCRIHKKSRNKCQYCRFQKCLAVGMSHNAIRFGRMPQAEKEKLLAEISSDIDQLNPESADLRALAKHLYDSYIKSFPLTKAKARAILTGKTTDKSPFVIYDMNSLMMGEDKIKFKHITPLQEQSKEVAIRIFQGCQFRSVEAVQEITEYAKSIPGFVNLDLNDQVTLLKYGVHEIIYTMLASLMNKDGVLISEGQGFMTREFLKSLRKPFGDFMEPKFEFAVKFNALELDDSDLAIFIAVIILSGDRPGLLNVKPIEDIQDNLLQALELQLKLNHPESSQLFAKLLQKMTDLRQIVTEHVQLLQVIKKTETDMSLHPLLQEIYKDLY

In data set [5] the target is T3, Peroxisome proliferator-activated receptor gamma (Mus musculus, UniProt P37238).
T3 sequence (P37238 whole entry): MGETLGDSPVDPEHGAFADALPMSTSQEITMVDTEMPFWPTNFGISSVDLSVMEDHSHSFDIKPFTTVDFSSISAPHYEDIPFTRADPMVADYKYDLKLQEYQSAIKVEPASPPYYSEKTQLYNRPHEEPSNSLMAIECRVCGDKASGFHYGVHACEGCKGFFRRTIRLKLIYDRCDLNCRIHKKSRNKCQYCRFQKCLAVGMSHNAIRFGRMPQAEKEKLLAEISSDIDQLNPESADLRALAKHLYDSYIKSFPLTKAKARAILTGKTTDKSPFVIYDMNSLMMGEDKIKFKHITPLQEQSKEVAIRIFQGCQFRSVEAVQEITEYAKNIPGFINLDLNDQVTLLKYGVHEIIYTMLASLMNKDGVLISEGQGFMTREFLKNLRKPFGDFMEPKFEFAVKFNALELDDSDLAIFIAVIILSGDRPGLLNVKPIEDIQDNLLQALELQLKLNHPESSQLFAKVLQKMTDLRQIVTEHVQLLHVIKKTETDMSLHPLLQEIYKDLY
Kind of data set: Transactivation of mouse GAL4-fused PPARgamma LBD expressed in African green monkey COS7 cells co-expressing 5Gal4 pGL3 TK Luc after overnight incubation by luciferase reporter gene assay. In general terms: In a reporter assay the amount or activity of a reporter protein is the signal.

For data set [6], the target named is T2, Peroxisome proliferator-activated receptor gamma. The source holds these as a separate data set.
For data set [7], the target named is T4, Peroxisome proliferator-activated receptor delta (Mus musculus, UniProt P35396).
T4 sequence (P35396 whole entry): T1 sequence (whole entry)
Description: Transactivation of mouse GAL4-fused PPARdelta LBD expressed in African green monkey COS7 cells co-expressing 5Gal4 pGL3 TK Luc after overnight incubation by luciferase reporter gene assay. The format is cell-based.

Data set [8] has as its target T2, Peroxisome proliferator-activated receptor gamma. The source holds these as a separate data set.
The target is the same in data set [9]. The source holds these as a separate data set.
The subject of data set [10] is Rattus norvegicus. Kind of data set: Toxicity in Sprague-Dawley rat assessed as reduction in hematocrit level at 100 to 1000 mg/kg for 4 weeks. Particulars: in vivo, 672 h. It is filed as organism-based. The essentials: as §1

A word on the EC50: it is the midpoint of the concentration-response curve.

Regarding `O=C(O)CCCc1cc2cc(Cl)ccc2n1S(=O)(=O)c1ccc2ncsc2c1` [LANIFIBRANOR], the Activity in data set [1] was 37%; with Rattus norvegicus [2], “Non-Toxic”; in the data set on Rattus norvegicus [3], “Non-Toxic”; with Rattus norvegicus [10] it was “Non-Toxic”. Further, the EC50 in [4] amounted to 3410 nM; in data set [5] it was 202 nM; in data set [6], 4110 nM; in [7], 1560 nM; in data set [8], 3210 nM; in data set [9], 1140 nM.
